Laboratory results taken from ChEMBL document CHEMBL1177799 (Bioorg Med Chem Lett, 2010).

target: T1, Adenosine receptor A1 (Homo sapiens, UniProt P30542); assay: Displacement of [3H]-DPCPX from human adenosine A1 receptor expressed in CHO-K1 cells after 1 hr by scintillation counting; assay type: cell-based
T1 sequence (P30542 whole entry): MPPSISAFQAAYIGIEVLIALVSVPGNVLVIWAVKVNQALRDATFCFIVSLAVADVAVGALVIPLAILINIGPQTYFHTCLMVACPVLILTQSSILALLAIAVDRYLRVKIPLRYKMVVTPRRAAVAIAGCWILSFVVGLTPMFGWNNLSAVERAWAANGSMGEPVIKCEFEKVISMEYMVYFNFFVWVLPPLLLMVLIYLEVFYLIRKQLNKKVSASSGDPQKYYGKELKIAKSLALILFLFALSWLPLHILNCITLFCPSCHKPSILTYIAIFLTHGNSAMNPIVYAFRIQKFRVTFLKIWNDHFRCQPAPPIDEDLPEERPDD
Method in brief: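 Commercial human A1 membranes (10 µg/well) in HEPES 50 mM, NaCl 100 mM, MgCl2 1 mM buffer; competition against [3H]-DPCPX (4.8 nM final), 1 h at room temperature with orbital shaking. Filtration harvest on polyethyleneimine-treated (0.5%) glass-fibre plates, air-dried, scintillation counting.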

Structure (SMILES)	Ki [nM]
CCN(C(C)=O)c1ccc(OC)c2nc(NC(=O)c3ccc(C(=O)N4CCCC4)cc3)sc12	50
CCN(C(C)=O)c1ccc(OC)c2nc(NC(=O)c3ccc(-n4cnnn4)cc3)sc12	130
COc1ccc(N(CCCO)C(C)=O)c2sc(NC(=O)c3ccc(F)cc3)nc12	100
COCCN(C(C)=O)c1ccc(OC)c2nc(NC(=O)c3ccc(F)cc3)sc12	110
COc1ccc(N(CC(C)C)C(C)=O)c2sc(NC(=O)c3ccc(F)cc3)nc12	37
CCN(C(C)=O)c1ccc(OC)c2nc(NC(=O)c3ccc(F)cc3)sc12	66
COc1ccc(N(C)C(C)=O)c2sc(NC(=O)c3ccc(F)cc3)nc12	66
CCN(C(C)=O)c1ccc(OC)c2nc(NC(=O)c3ccc(-n4ccnc4)cc3)sc12	150
CCN(C(C)=O)c1ccc(OC)c2nc(NC(=O)c3ccc(CN4CCCC4=O)cc3)sc12	400
CCN(C(C)=O)c1ccc(OC)c2nc(NC(=O)c3ccc(C(=O)N(C)CCOC)cc3)sc12	180

Other lines, results leading:

Ki [nM]	Structure (SMILES)
30	COc1ccc(N(C(C)=O)C(F)F)c2sc(NC(=O)c3ccc(F)cc3)nc12
450	COc1ccc(N(CCO)C(C)=O)c2sc(NC(=O)c3ccc(F)cc3)nc12
42	COc1ccc(N(CC(F)(F)F)C(C)=O)c2sc(NC(=O)c3ccc(F)cc3)nc12
185	CCN(C(C)=O)c1ccc(OC)c2nc(NC(=O)c3ccc(C(=O)OC)cc3)sc12
410	CCN(C(C)=O)c1ccc(OC)c2nc(NC(=O)c3ccc(CN(C)S(C)(=O)=O)cc3)sc12
23	COC(=O)CN(C(C)=O)c1ccc(OC)c2nc(NC(=O)c3ccc(F)cc3)sc12

target: Adenosine receptor A2a (Homo sapiens, UniProt P29274); assay: Displacement of [3H]-ZM241385 from human adenosine A2A receptor expressed in CHO-K1 cells after 1 hr by scintillation counting; assay type: cell-based
Sequence (P29274 whole entry): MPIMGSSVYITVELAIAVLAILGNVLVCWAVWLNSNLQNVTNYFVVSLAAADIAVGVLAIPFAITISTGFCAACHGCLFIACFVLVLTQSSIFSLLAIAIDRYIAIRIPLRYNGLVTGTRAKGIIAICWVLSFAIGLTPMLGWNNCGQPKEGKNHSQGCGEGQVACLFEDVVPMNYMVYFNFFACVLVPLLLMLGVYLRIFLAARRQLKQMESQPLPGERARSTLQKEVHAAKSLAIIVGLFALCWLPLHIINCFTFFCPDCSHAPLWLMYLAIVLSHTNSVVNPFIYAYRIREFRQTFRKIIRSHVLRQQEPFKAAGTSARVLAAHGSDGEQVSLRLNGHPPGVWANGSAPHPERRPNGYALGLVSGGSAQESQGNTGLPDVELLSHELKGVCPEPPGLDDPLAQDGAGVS

Structure (SMILES)	Ki [nM]
CCN(C(C)=O)c1ccc(OC)c2nc(NC(=O)c3cnn(C)c3)sc12	41
CCN(C(C)=O)c1ccc(OC)c2nc(NC(=O)c3ccc(C(=O)N4CCCC4)cc3)sc12	68
CCN(C(C)=O)c1ccc(OC)c2nc(NC(=O)c3ccc(-n4cnnn4)cc3)sc12	80
COc1ccc(N(CCCO)C(C)=O)c2sc(NC(=O)c3ccc(F)cc3)nc12	29
COCCN(C(C)=O)c1ccc(OC)c2nc(NC(=O)c3ccc(F)cc3)sc12	38
COc1ccc(N(CC(C)C)C(C)=O)c2sc(NC(=O)c3ccc(F)cc3)nc12	3
CCN(C(C)=O)c1ccc(OC)c2nc(NC(=O)c3ccc(F)cc3)sc12	22
COc1ccc(N(C)C(C)=O)c2sc(NC(=O)c3ccc(F)cc3)nc12	39
CCN(C(C)=O)c1ccc(OC)c2nc(NC(=O)c3ccc(-n4ccnc4)cc3)sc12	77
CCN(C(C)=O)c1ccc(OC)c2nc(NC(=O)c3ccc(CN4CCCC4=O)cc3)sc12	27
CCN(C(C)=O)c1ccc(OC)c2nc(NC(=O)c3ccc(C(=O)N(C)CCOC)cc3)sc12	26

Other lines, results leading:

Ki [nM]	Structure (SMILES)
61	COc1ccc(N(C(C)=O)C(F)F)c2sc(NC(=O)c3ccc(F)cc3)nc12
98	COc1ccc(N(CCO)C(C)=O)c2sc(NC(=O)c3ccc(F)cc3)nc12
35	COc1ccc(N(CC(F)(F)F)C(C)=O)c2sc(NC(=O)c3ccc(F)cc3)nc12
170	CCN(C(C)=O)c1ccc(OC)c2nc(NC(=O)c3ccc(C(=O)OC)cc3)sc12
71	CCN(C(C)=O)c1ccc(OC)c2nc(NC(=O)c3ccc(CN(C)S(C)(=O)=O)cc3)sc12
5	COC(=O)CN(C(C)=O)c1ccc(OC)c2nc(NC(=O)c3ccc(F)cc3)sc12

target: T2, Adenosine receptor A2b (Homo sapiens, UniProt P29275); assay: Antagonist activity at human adenosine A2B receptor expressed in CHO cells assessed as inhibition of adenosine-induced cAMP production; assay type: functional, cell-based
T2 sequence (P29275 whole entry): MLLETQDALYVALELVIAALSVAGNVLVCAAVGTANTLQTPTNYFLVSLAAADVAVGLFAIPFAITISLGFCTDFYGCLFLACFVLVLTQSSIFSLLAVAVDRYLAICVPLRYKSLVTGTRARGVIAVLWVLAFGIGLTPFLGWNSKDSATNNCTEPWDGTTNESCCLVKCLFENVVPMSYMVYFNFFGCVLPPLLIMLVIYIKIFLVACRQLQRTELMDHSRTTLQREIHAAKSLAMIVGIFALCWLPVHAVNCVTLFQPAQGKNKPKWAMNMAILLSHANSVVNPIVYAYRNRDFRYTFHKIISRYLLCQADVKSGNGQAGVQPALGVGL
Method in brief: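 CHO cells stably transfected with human A2B receptor, grown overnight as monolayer (7500 cells/well), washed with Krebs buffer, then exposed to compounds in Krebs buffer (final DMSO 1.1%) for 20–25 min. Wells emptied, cells lysed and cAMP measured with an enzyme-fragment complementation cAMP kit for adherent cells.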

Structure (SMILES)	IC50 [nM]
CCN(C(C)=O)c1ccc(OC)c2nc(NC(=O)c3cn[nH]c3)sc12	21
CCN(C(C)=O)c1ccc(OC)c2nc(NC(=O)c3cnn(C)c3)sc12	29
CCN(C(C)=O)c1ccc(OC)c2nc(NC(=O)c3ccc(C(=O)N4CCCC4)cc3)sc12	16
CCN(C(C)=O)c1ccc(OC)c2nc(NC(=O)c3ccc(-n4cnnn4)cc3)sc12	28
COc1ccc(N(CCCO)C(C)=O)c2sc(NC(=O)c3ccc(F)cc3)nc12	42
COCCN(C(C)=O)c1ccc(OC)c2nc(NC(=O)c3ccc(F)cc3)sc12	33
COc1ccc(N(CC(C)C)C(C)=O)c2sc(NC(=O)c3ccc(F)cc3)nc12	23
CCN(C(C)=O)c1ccc(OC)c2nc(NC(=O)c3ccc(F)cc3)sc12	12
COc1ccc(N(C)C(C)=O)c2sc(NC(=O)c3ccc(F)cc3)nc12	15
CCN(C(C)=O)c1ccc(OC)c2nc(NC(=O)c3ccc(-n4ccnc4)cc3)sc12	19
CCN(C(C)=O)c1ccc(OC)c2nc(NC(=O)c3ccc(CN4CCCC4=O)cc3)sc12	28
CCN(C(C)=O)c1ccc(OC)c2nc(NC(=O)c3ccc(C(=O)N(C)CCOC)cc3)sc12	13

The remaining compounds from weak to strong by IC50, led by results:

IC50 [nM]	Structure (SMILES)
230	COc1ccc(N(C(C)=O)C(F)F)c2sc(NC(=O)c3ccc(F)cc3)nc12
77	COc1ccc(N(CCO)C(C)=O)c2sc(NC(=O)c3ccc(F)cc3)nc12
40	COc1ccc(N(CC(F)(F)F)C(C)=O)c2sc(NC(=O)c3ccc(F)cc3)nc12
35	CCN(C(C)=O)c1ccc(OC)c2nc(NC(=O)c3ccc(C(=O)OC)cc3)sc12
19	COc1ccc(N(C(C)=O)C(C)C)c2sc(NC(=O)c3ccc(F)cc3)nc12
19	CCN(C(C)=O)c1ccc(OC)c2nc(NC(=O)c3ccc(CN(C)S(C)(=O)=O)cc3)sc12
8	COC(=O)CN(C(C)=O)c1ccc(OC)c2nc(NC(=O)c3ccc(F)cc3)sc12

target: T2, Adenosine receptor A2b; assay: Displacement of [3H]ZM241385 from human adenosine A2B receptor expressed in CHO cells after 1 hr by scintillation counting; assay type: cell-based
Method in brief: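 Whole CHO cells expressing human A2B receptor, harvested mechanically from 80% confluent flasks, frozen, then resuspended in assay buffer on assay day. Competition against [3H]ZM241385 (30 nM final), 1 h at room temperature with shaking. Harvest on 0.5% polyethyleneimine-treated filter plates, air-dried, scintillation counting.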

Structure (SMILES)	Ki [nM]
CCN(C(C)=O)c1ccc(OC)c2nc(NC(=O)c3cnn(C)c3)sc12	19
CCN(C(C)=O)c1ccc(OC)c2nc(NC(=O)c3ccc(-n4cnnn4)cc3)sc12	23
CCN(C(C)=O)c1ccc(OC)c2nc(NC(=O)c3ccc(F)cc3)sc12	13
COc1ccc(N(C)C(C)=O)c2sc(NC(=O)c3ccc(F)cc3)nc12	22
CCN(C(C)=O)c1ccc(OC)c2nc(NC(=O)c3ccc(-n4ccnc4)cc3)sc12	8
CCN(C(C)=O)c1ccc(OC)c2nc(NC(=O)c3ccc(CN4CCCC4=O)cc3)sc12	14
CCN(C(C)=O)c1ccc(OC)c2nc(NC(=O)c3ccc(C(=O)N(C)CCOC)cc3)sc12	13

The next lines start with the values.

Ki [nM]	Structure (SMILES)
15	CCN(C(C)=O)c1ccc(OC)c2nc(NC(=O)c3ccc(C(=O)OC)cc3)sc12
4	CCN(C(C)=O)c1ccc(OC)c2nc(NC(=O)c3ccc(CN(C)S(C)(=O)=O)cc3)sc12
